Sampled rows, rich in hits. Any-hit rate of the full collection: about 2%.
ZTA DNA inh – blocks Epstein-Barr virus ZTA, an EBNA-1 counter-screen. P03206. ZTA-DNA binding, fluorescence polarization. inhibition, % at 11 µM. 320,000 tested, 0.15% active. AID 2234; in the data active = inhibition above about 33%
Target sequence (P03206 whole entry, looked up): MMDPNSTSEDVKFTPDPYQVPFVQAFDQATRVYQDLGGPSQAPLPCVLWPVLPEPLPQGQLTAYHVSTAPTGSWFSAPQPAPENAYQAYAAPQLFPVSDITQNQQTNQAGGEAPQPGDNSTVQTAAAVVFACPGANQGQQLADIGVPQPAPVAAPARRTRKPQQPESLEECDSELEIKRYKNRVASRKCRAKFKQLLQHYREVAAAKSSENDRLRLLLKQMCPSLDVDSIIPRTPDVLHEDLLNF
EBNA-1 inh – blocks EBNA-1 binding to DNA. EBNA-1 DNA binding, fluorescence polarization. inhibition, % at 14.8 µM. 300,000 tested, 0.34% active. AID 1950; in the data active = inhibition above about 28%
GPR7 antag – blocks human GPR7 receptor signaling. GPR7-expressing cells, fluorescence antagonist assay. 290,000 tested, 1.1% active. inhibition, % at 4.4 µM. P48145; in the data active = inhibition above about 16%, passing the limit was not always enough;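 note: cells stimulated with the agonist NPW; 0% = agonist with vehicle and 100% = vehicle without agonist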
Target sequence (P48145 whole entry, looked up): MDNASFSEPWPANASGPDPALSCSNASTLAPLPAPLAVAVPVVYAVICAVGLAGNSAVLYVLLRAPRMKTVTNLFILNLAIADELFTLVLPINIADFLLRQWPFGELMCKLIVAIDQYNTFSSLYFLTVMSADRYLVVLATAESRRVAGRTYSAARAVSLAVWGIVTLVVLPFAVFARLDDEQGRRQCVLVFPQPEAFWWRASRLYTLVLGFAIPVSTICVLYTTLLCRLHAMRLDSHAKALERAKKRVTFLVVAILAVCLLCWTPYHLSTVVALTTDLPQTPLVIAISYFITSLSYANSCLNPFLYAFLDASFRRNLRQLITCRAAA
FID counter – displaces DNA intercalator in HCV helicase counter-screen. DNA fluorescent intercalator displacement, fluorescence. inhibition, % at 7.9 µM. 290,000 tested, 0.17% active. AID 1845; in the data active = inhibition above about 37%;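 note: 0% = vehicle and 100% = reference compound; higher means more ethidium bromide displaced from hairpin DNA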
HCV NS3 hel inh – HCV NS3 helicase inhibition. AID 1800. NS3 helicase DNA unwinding, Cy5 molecular beacon fluorescence. 290,000 tested, 0.56% active. inhibition, % at 10.9 µM;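 active = inhibition above the mean of all tested compounds plus 3 SD, set per campaign, cut at about 35% in these data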;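 note: 0% = DMSO wells and 100% = thioflavine S control wells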
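test system = hepatitis C virus NS3 helicase domain fragment enzyme | reagent = annealed dual-labelled DNA beacon duplex, ATP-started | times = 1 h at 25 °C | detection = Cy5 fluorescence, 0 and 60 min reads | read-out basis = percent inhibition from t60/t0 fluorescence ratio | control set = DMSO and thioflavine S | replication = one well per compound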
EBNA-1 inh conf – EBNA-1 (EBV) inhibition, confirmation. 830 tested, 35% active. inhibition, % at 14.8 µM. AID 2292. Recombinant EBNA-1 DBD, Cy5-DNA fluorescence polarization. shares compounds with EBNA-1 inh;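 active = mean inhibition across replicates above a set limit taken from the earlier primary screen, cut at about 28% in these data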;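 note: plate controls were EBNA-1 protein with DMSO for no effect and wells lacking EBNA-1 for full effect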
ZTA counter trip – blocks Epstein-Barr virus ZTA in triplicate, EBNA-1 counter-screen; 830 tested, under 10 active; inhibition, % at 11.1 µM; AID 2328; Zta-ZRE DNA binding, Cy5 fluorescence polarization; shares compounds with EBNA-1 inh;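 active = mean inhibition over triplicates above a set limit taken from the primary EBNA-1 screen, cut at about 37% in these data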;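 note: purified full length Zta protein with Cy5 labeled ZRE DNA probe; 0% = Zta with DMSO and 100% = wells lacking Zta protein; inhibitors lower polarization by freeing the labeled DNA probe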
Starred values were filed as active, the others as inactive.

Screening CCN1CCN(c2cc(C)c3cc(NC(=S)NCCCN4CCc5ccccc5C4)ccc3n2)CC1 returned ZTA DNA inh -13, EBNA-1 inh 3, GPR7 antag 2, FID counter 32 and HCV NS3 hel inh -73.
`COC(=O)[C@H](Cc1ccccc1)NC(=O)O[C@H]1C(=O)c2ccc(OC)cc2O[C@@H]1c1ccc2c(c1)OCO2` gave ZTA DNA inh -24, EBNA-1 inh 29*, GPR7 antag -4, FID counter -8, HCV NS3 hel inh 5, EBNA-1 inh conf 0 and ZTA counter trip 2.
For COc1ccccc1N1CCN(CC(=O)Nc2nccs2)CC1 the results were ZTA DNA inh -4, EBNA-1 inh 11, GPR7 antag -18, FID counter -8 and HCV NS3 hel inh -9.
Screening CCOc1ccc(N(CC(=O)N/N=C/c2ccccn2)S(=O)(=O)c2ccc(Cl)cc2)cc1 returned GPR7 antag -13, FID counter -36 and HCV NS3 hel inh -19.
CC(C)CNC(=S)N(Cc1ccco1)Cc1cc2cc3c(cc2[nH]c1=O)OCCO3 was read as ZTA DNA inh 7, EBNA-1 inh 61*, GPR7 antag 6, FID counter -11, HCV NS3 hel inh 4, EBNA-1 inh conf 2 and ZTA counter trip 17.
For CCc1ccc(NC(=O)CCCNC(=O)Cn2cnc3sc(C)c(C)c3c2=O)cc1 the results were ZTA DNA inh 10, EBNA-1 inh 62*, GPR7 antag 0, FID counter -34, HCV NS3 hel inh 7, EBNA-1 inh conf 31* and ZTA counter trip -10.
COc1ccc(C2CC(C(F)(F)F)n3nc(C(=O)Nc4ccc5c(c4)OCO5)cc3N2)cc1 (stereo unspecified) was read as ZTA DNA inh 1, EBNA-1 inh 40*, GPR7 antag -10, FID counter -19, HCV NS3 hel inh -13, EBNA-1 inh conf 110* and ZTA counter trip -1.
For Cn1nnnc1SCc1ccc(C(=O)Nc2ccc(Br)cc2)cc1 the results were ZTA DNA inh 7, EBNA-1 inh 39*, GPR7 antag -5, FID counter -1, HCV NS3 hel inh 0, EBNA-1 inh conf 18 and ZTA counter trip 1.
For CCOc1ccccc1CNC(=O)CCN1C(=O)COc2ccccc21 the results were ZTA DNA inh 0, EBNA-1 inh -2, GPR7 antag 7, FID counter -9 and HCV NS3 hel inh -2.
CC(=O)N1CCN(C(=O)CCc2cc(C(C)(C)C)c(O)c(C(C)(C)C)c2)CC1 was read as ZTA DNA inh 9, EBNA-1 inh 3, GPR7 antag -9, FID counter -43 and HCV NS3 hel inh 5.
COc1ccc(-n2c(Cc3cccn3C)nnc2SCC(=O)NCc2ccc(F)cc2)cc1 was read as ZTA DNA inh 2, EBNA-1 inh -7, GPR7 antag -9, FID counter -38 and HCV NS3 hel inh 5.
For COc1ccc2cc(C(=O)/C=C/c3cc(OC)c(OC)c(OC)c3)ccc2c1 the results were ZTA DNA inh 13, EBNA-1 inh 48*, GPR7 antag 14, FID counter -35, HCV NS3 hel inh -14, EBNA-1 inh conf 0 and ZTA counter trip 8.
For COc1ccc2c(c1)[nH]c1c(=O)n(Cc3ccco3)cnc12 the results were ZTA DNA inh 5, EBNA-1 inh 37*, GPR7 antag 0, FID counter -1, HCV NS3 hel inh -3, EBNA-1 inh conf -2 and ZTA counter trip -13.
Screening CCc1nn(-c2ccccc2)c(=S)c2ccccc12 returned ZTA DNA inh -4, EBNA-1 inh 35*, GPR7 antag -18, FID counter 0, HCV NS3 hel inh 6, EBNA-1 inh conf -2 and ZTA counter trip 9.
`Cn1c(O)c(N=NC(=O)c2cc(-c3cccs3)nc3ccccc23)c2ccccc21` gave ZTA DNA inh -17, EBNA-1 inh 109*, GPR7 antag 6, FID counter 0, HCV NS3 hel inh 4, EBNA-1 inh conf 82* and ZTA counter trip -8.
Screening COc1cc(/C=C/C(=O)OCC(=O)N(C)Cc2ccccc2)ccc1O returned ZTA DNA inh 9.
Screening O=C1N/C(=N\S(=O)(=O)c2ccccc2)S/C1=C\c1cc([N+](=O)[O-])ccc1O returned ZTA DNA inh 19, EBNA-1 inh 5, GPR7 antag 16, FID counter 3 and HCV NS3 hel inh -10.
CCc1nnc(NC(=O)CSc2ccc(-c3nc4ccc(C)cc4[nH]3)cn2)s1 was read as ZTA DNA inh -6, EBNA-1 inh 45*, GPR7 antag 4, FID counter 0, HCV NS3 hel inh -7, EBNA-1 inh conf 15 and ZTA counter trip -2.
`N#Cc1c2c(c(NCc3cccnc3)n3c1nc1ccccc13)CCC2` gave ZTA DNA inh 2, EBNA-1 inh 77*, GPR7 antag -7, FID counter -9, HCV NS3 hel inh 3, EBNA-1 inh conf 31* and ZTA counter trip 4.
`C[C@@H](CN1C(=O)C(=O)NC[C@@H]1C)NC(=O)CC12CC3CC(CC(C3)C1)C2` gave ZTA DNA inh -2, EBNA-1 inh 8, GPR7 antag -3, FID counter -3 and HCV NS3 hel inh 3.
CCc1ccc(S(=O)(=O)c2nnn3c2nc(N2CCOCC2)c2ccccc23)cc1 was read as ZTA DNA inh 7, EBNA-1 inh -4, GPR7 antag -10, FID counter -19 and HCV NS3 hel inh -10.
O=c1/c(=C\c2cc([N+](=O)[O-])cc([N+](=O)[O-])c2O)sc2nc3ccccc3n12 was read as ZTA DNA inh 7, EBNA-1 inh 27*, GPR7 antag -3, FID counter -15, HCV NS3 hel inh 17, EBNA-1 inh conf 28* and ZTA counter trip 25.
`O=S(=O)(c1ccc2nc(-c3ccccc3)[nH]c2c1)N1CCN(c2ccc(Cl)cc2)CC1` gave ZTA DNA inh 0, EBNA-1 inh 37*, GPR7 antag 16, FID counter 11, HCV NS3 hel inh 8, EBNA-1 inh conf 13 and ZTA counter trip 9.
For Cc1cccc(N2CCN(C(=O)c3ccc4c(c3)NC(=O)C(CSCc3ccc(F)cc3)N4)CC2C)c1 (stereo unspecified) the results were ZTA DNA inh 17, EBNA-1 inh -4, GPR7 antag 5, FID counter -32 and HCV NS3 hel inh 20.
For CCOC(=O)N1CCc2c(sc(NC(=O)C3COc4ccccc4O3)c2C(N)=O)C1 (stereo unspecified) the results were ZTA DNA inh 13, EBNA-1 inh 29*, GPR7 antag -6, FID counter -28, HCV NS3 hel inh -4, EBNA-1 inh conf 56* and ZTA counter trip 7.
`Cc1ccc(C(NC(=O)c2cccc(S(=O)(=O)N3CCN(C)CC3)c2)c2ccccc2)cc1` (stereo unspecified) gave ZTA DNA inh -11.
